An excerpt weighted towards active compounds, which were near 4.8% of everything screened.
Efflux pump mplx – blocks antifungal efflux pumps in multiplex yeast assay; inhibition, % at 10 µM; AID 485275; S. cerevisiae Candida pump triplex, Nile Red efflux; 330,000 tested, 0.44% active;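 active means plate passing quality check with inhibition over a set limit, or well fluorescence over plate mean plus 4 SD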;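 further: Nile Red retained in pooled yeast measured as flow cytometry median fluorescence; 0% = buffer negative control and 100% = Enniatin B positive control; higher means more Nile Red kept so more efflux inhibition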
Mot1-301 SUMO – blocks SUMOylation pathway, rescuing yeast Mot1-301 growth. growth rescue, % at 18.8 µM. 320,000 tested, 1% active. S. cerevisiae Mot1-301 growth rescue, ATP luminescence, 38.5C; percent above DMSO median, 100 means doubled;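 active means every valid replicate shows activation above 250% relative to neutral control wells; inactive means the rest, any valid replicate at or below 250%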;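 further: OY570 slx delta 5 strain wells were the positive control but not used for scaling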
T cruzi inh – blocks replication of Trypanosoma cruzi. T. cruzi beta-gal in NIH3T3, luminescence, 90 h. inhibition, % (no concentration beside the values). 300,000 tested, 1.4% active. AID 1885;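 active means mean inhibition across valid replicates above about 55%, limit read from the data; inconclusive means mean below that limit but half or more replicates reach it; inactive means mean below it, under half of replicates reach it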;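 further: signal also drops with host cell toxicity which is not excluded here; 0% = plate median of DMSO wells and 100% = zero luminescence signal; higher percent means less beta-gal luminescence so fewer parasites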
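Assay system: NIH/3T3 fibroblasts plus reporter T. cruzi. Amount: NIH/3T3 cells, 5,000 per well. Buffer or medium: DMEM, 2% fetal bovine serum. Doses: compound pinned at 50 nL/well, DMSO. Schedule: ≥90 h infection period, 3 h prior cell attachment. Signal: luminescent β-galactosidase signal after 60 min lysis. Read-out: parasite load inhibition, %.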
Beta apoptosis – beta cell apoptosis inhibition | 300,000 tested, 0.8% active | INS-1E cytokine-induced death, ATP luminescence, 48 h; percent of positive-control rescue, neutral wells zero | protection from apoptosis, % (no concentration beside the values);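 active means Every replicate reaches about 75%, or at least half do and their mean reaches it too, limit read from the data; inconclusive means At least half of replicates reach the limit but their mean does not; inactive means Under half of replicates reach the limit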;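 further: 0% = cytokine-treated negative control wells and 100% = positive control rescue; higher means more ATP so stronger rescue from cytokine killing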
CSC inhib – cancer stem cell inhibition; cancer stem cell-like cells viability, luminescence; inhibition, % at 7.5 µM; 300,000 tested, 1.1% active; AID 2717; in the data active means inhibition above about 75%; inconclusive means no clear call, values can overlap the other calls; tested in HMLE shEcad cells
WT yeast gro inh – growth inhibition of WT yeast, mitochondrial fusion screen. mitochondrial fusion phenotypic screen, WT strain. 190,000 tested, 2.1% active. inhibition, % at 10 µM. AID 1362; in the data active means inhibition above about 58%; tested in S. cerevisiae
* = called active by the depositor.

Results for C=C(Cl)COc1cc(C)cc2oc(=O)cc(CC)c12 ?
Efflux pump mplx: 0; Mot1-301 SUMO: 329*; T cruzi inh: 9; Beta apoptosis: 2; CSC inhib: -15; WT yeast gro inh: 1

How did CC(=O)N/C(=C\c1ccccc1)C(=O)OCC(=O)c1ccc(F)cc1 do in these assays?
Efflux pump mplx: 0; Mot1-301 SUMO: -16; T cruzi inh: -10; Beta apoptosis: -2; CSC inhib: -4

How did CC(CC(=O)N1CCN(c2cccc(Cl)c2)CC1)S(=O)(=O)c1ccc2c(c1)NC(=O)CO2 (stereo unspecified) do in these assays?
Efflux pump mplx: 0; Mot1-301 SUMO: 2; T cruzi inh: 13; Beta apoptosis: 80*; CSC inhib: -8

What do the screens show for `COc1ccc(NS(=O)(=O)c2ccc(N3CCCC3=O)cc2)cn1`?
Efflux pump mplx: 0; Mot1-301 SUMO: 11; T cruzi inh: -13; Beta apoptosis: 16; CSC inhib: 29; WT yeast gro inh: -15

What do the screens show for `C=C(C)CSc1nc2sc3c(c2c(=O)n1-c1ccccc1)CCN(C)C3`?
Efflux pump mplx: 0; Mot1-301 SUMO: 12; T cruzi inh: 55*; Beta apoptosis: 1; CSC inhib: -4

What do the screens show for `CN(C)CCCn1c(SCC(=O)N2CC(=O)Nc3ccccc32)nc2ccccc2c1=O`?
Efflux pump mplx: 0; Mot1-301 SUMO: 0; T cruzi inh: 25; Beta apoptosis: -14; CSC inhib: -13; WT yeast gro inh: -7

What do the screens show for `COc1ccc(C(=O)NCc2cccnc2)cc1`?
Efflux pump mplx: 0; Mot1-301 SUMO: -5; T cruzi inh: -12; Beta apoptosis: -11; CSC inhib: 0; WT yeast gro inh: 1

What do the screens show for `Cc1ccc(N(CCC(=O)Nc2nnc(C3CC3)s2)S(=O)(=O)c2ccccc2)cc1`?
Efflux pump mplx: 10*; Mot1-301 SUMO: 9; T cruzi inh: -11; Beta apoptosis: -15; CSC inhib: -11; WT yeast gro inh: 1

Results for CC(=O)Nc1ccc(-c2csc(NC(=O)Cc3ccccc3F)n2)cc1 ?
Efflux pump mplx: 0; Mot1-301 SUMO: 102; T cruzi inh: -14; Beta apoptosis: -4; CSC inhib: 90*

How did Cc1cccc(N2CCN(C(=O)c3c(-c4ccccc4)noc3C)CC2)c1C do in these assays?
Efflux pump mplx: 0; Mot1-301 SUMO: 1; T cruzi inh: 0; Beta apoptosis: 5; CSC inhib: 45

How did CC1CCN(CCOCCOc2ccc(Cl)cc2Br)CC1 do in these assays?
Efflux pump mplx: 0; Mot1-301 SUMO: 46; T cruzi inh: 64*; Beta apoptosis: 10; CSC inhib: 62; WT yeast gro inh: 14

What do the screens show for `COc1cc2c(=O)n(CCC(=O)NCC3CCCO3)c(=O)n(CC(=O)Nc3ccc(F)cc3)c2cc1OC` (stereo unspecified)?
Efflux pump mplx: 0; Mot1-301 SUMO: 284*; T cruzi inh: -1; Beta apoptosis: -1; CSC inhib: -8

How did CC(C)CC(=O)/C=C/n1c(=S)oc2ccccc21 do in these assays?
Efflux pump mplx: 0; Mot1-301 SUMO: 24; T cruzi inh: -3; Beta apoptosis: 65; CSC inhib: 29; WT yeast gro inh: 5

How did Cc1ccc(Nc2nc(N)nc(CN3CCCCCC3)n2)c(C)c1 do in these assays?
Efflux pump mplx: 0; Mot1-301 SUMO: 7; T cruzi inh: 8; CSC inhib: -10; WT yeast gro inh: 14

Results for Cc1ccc(Nc2nc(N)nc(CSc3nc4ccccc4s3)n2)cc1 ?
Efflux pump mplx: 0; Mot1-301 SUMO: 49; T cruzi inh: 28; Beta apoptosis: -1; CSC inhib: 22; WT yeast gro inh: 86*

Results for CCOc1cc(/C=C\[N+](=O)[O-])ccc1OCC(=O)Nc1ccccc1C ?
Efflux pump mplx: 0; Mot1-301 SUMO: 2; T cruzi inh: 37; Beta apoptosis: 80*; CSC inhib: 76*; WT yeast gro inh: -8

Results for Cc1cccc(NC(=S)N/N=C/c2ccc3c(c2)OCO3)c1 ?
Efflux pump mplx: 0; Mot1-301 SUMO: 1; T cruzi inh: -17; Beta apoptosis: 9; CSC inhib: 31; WT yeast gro inh: 60*

How did Brc1cccc(CNCC2CCCO2)c1 (stereo unspecified) do in these assays?
Efflux pump mplx: 0; Mot1-301 SUMO: 2; T cruzi inh: -2; Beta apoptosis: -7; CSC inhib: -13

Results for COC(=O)c1sc(=S)sc1C(=O)OC ?
Efflux pump mplx: 1; Mot1-301 SUMO: 22; T cruzi inh: -8; Beta apoptosis: -15; CSC inhib: -2; WT yeast gro inh: -18

How did CC(=O)c1ccc(NC(=S)NCc2cccnc2)cc1 do in these assays?
Efflux pump mplx: 0; Mot1-301 SUMO: 2; T cruzi inh: 9; Beta apoptosis: 100*; CSC inhib: 20; WT yeast gro inh: -11

How did Cc1cccc(Oc2cc(NC(=O)c3ccccc3)cc([N+](=O)[O-])c2)c1 do in these assays?
Efflux pump mplx: 0; Mot1-301 SUMO: -4; T cruzi inh: 22; Beta apoptosis: 100*; CSC inhib: 55; WT yeast gro inh: 26

What do the screens show for `Cc1ccc(S(=O)(=O)N(CC(=O)Nc2ccccc2C(=O)O)c2ccc(Cl)cc2)cc1`?
Efflux pump mplx: 0; Mot1-301 SUMO: -9; T cruzi inh: -10; Beta apoptosis: -1; CSC inhib: 1; WT yeast gro inh: 9

What do the screens show for `CCCN(CC1CC1)C(=O)CSc1ncnc2sccc12`?
Efflux pump mplx: 0; Mot1-301 SUMO: -10; T cruzi inh: 5; Beta apoptosis: -2; CSC inhib: -12; WT yeast gro inh: -13

How did CCCCn1nnc(NC(=S)NC(=O)c2ccc(-c3cccc(Cl)c3Cl)o2)n1 do in these assays?
Efflux pump mplx: 0; Mot1-301 SUMO: 3; T cruzi inh: 1; CSC inhib: 36; WT yeast gro inh: 78*

What do the screens show for `O=c1c(Cl)c(N2CCN(c3ccccc3)CC2)cnn1C12CC3CC(CC(C3)C1)C2`?
Efflux pump mplx: 0; Mot1-301 SUMO: 215; T cruzi inh: 9; Beta apoptosis: 1; CSC inhib: 68; WT yeast gro inh: 5

What do the screens show for `O=C(CCc1ccccc1)Nc1ncc2c(n1)CCCC2=O`?
Efflux pump mplx: 0; Mot1-301 SUMO: 119; T cruzi inh: -4; Beta apoptosis: -2; CSC inhib: -8; WT yeast gro inh: 60*

How did CN1C(=O)[C@@H]2[C@H](C1=O)[C@@H]1C(=O)Nc3ccccc3C(=O)N1[C@@H]2c1ccc(Br)cc1 do in these assays?
Efflux pump mplx: 0; Mot1-301 SUMO: 2; T cruzi inh: 7; Beta apoptosis: -8; CSC inhib: -8

Results for C[C@H](CO)N1C[C@H](C)[C@@H](CN(C)S(=O)(=O)c2ccccc2)Oc2ccc(NC(=O)Nc3ccc(C(F)(F)F)cc3)cc2C1=O ?
Efflux pump mplx: 0; Mot1-301 SUMO: -18; Beta apoptosis: -6; CSC inhib: 102*

Results for Nc1nc2n(n1)C(c1cccs1)CC(c1ccc(Br)cc1)N2 (stereo unspecified) ?
Efflux pump mplx: 0; Mot1-301 SUMO: -7; T cruzi inh: 74*; Beta apoptosis: -16; CSC inhib: 0; WT yeast gro inh: 7
